Data from ChEMBL document CHEMBL4196230, “Design, Synthesis, and Blood-Brain Barrier Transport Study of Pyrilamine Derivatives as Histone Deacetylase Inhibitors” (ACS Med Chem Lett, 2018).
Activity calls are given as the source filed them. The rule behind the calls is not given here.

Assays:
[1] = Substrate activity at PYSOCA in human CMEC/D3 cells assessed as transporter-mediated drug uptake measured for 2 mins at 37degC in presence of pyrilamine; type: ADME, cell-based
[2] = Blood brain barrier permeability in Wistar rat brain at 20 uM by LC-MS/MS analysis; type: ADME, tissue-based
Method in brief: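 Right cerebral hemisphere of rat perfused with buffer containing test agent (20 µM) at 4.9 mL/min for 1 min.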

[3] = Substrate activity at PYSOCA in human CMEC/D3 cells assessed as transporter-mediated drug uptake measured for 1 min at 37degC in presence of NH4Cl under intracellular alkalization condition; type: ADME, cell-based
Method in brief: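 hCMEC/D3 cells were pretreated in transport buffer with or without 30 mM NH4Cl. Uptake was then measured at 37 °C for 1 min with or without 30 mM NH4Cl (Control, Pre and Acute conditions). Mean ± S.E., n = 4.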

[4] = Substrate activity at PYSOCA in human CMEC/D3 cells assessed as transporter-mediated drug uptake measured for 2 mins at 37degC in presence of L-carnitine; type: ADME, cell-based
[5] = Substrate activity at PYSOCA in human CMEC/D3 cells assessed as transporter-mediated drug uptake measured for 2 mins at 37degC in presence of decynium-22; type: ADME, cell-based
[6] = Substrate activity at PYSOCA in human CMEC/D3 cells assessed as Vmax for transporter-mediated drug uptake assessed per mg protein measured for 2 mins at 37degC; type: ADME, cell-based
Method in brief: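 Uptake by hCMEC/D3 cells measured over a range of concentrations at 37 °C for 2 min. Km and Vmax were obtained by fitting to Eq. 1. Mean ± S.E., n = 4.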

[7] = target: T1, Polyamine deacetylase HDAC10 (Homo sapiens, UniProt Q969S8); assay: Inhibition of human HDAC10 expressed in baculovirus infected Sf9 insect cells using HDAC substrate 3 measured after 30 mins by fluorescence assay
T1 sequence (Q969S8 whole entry): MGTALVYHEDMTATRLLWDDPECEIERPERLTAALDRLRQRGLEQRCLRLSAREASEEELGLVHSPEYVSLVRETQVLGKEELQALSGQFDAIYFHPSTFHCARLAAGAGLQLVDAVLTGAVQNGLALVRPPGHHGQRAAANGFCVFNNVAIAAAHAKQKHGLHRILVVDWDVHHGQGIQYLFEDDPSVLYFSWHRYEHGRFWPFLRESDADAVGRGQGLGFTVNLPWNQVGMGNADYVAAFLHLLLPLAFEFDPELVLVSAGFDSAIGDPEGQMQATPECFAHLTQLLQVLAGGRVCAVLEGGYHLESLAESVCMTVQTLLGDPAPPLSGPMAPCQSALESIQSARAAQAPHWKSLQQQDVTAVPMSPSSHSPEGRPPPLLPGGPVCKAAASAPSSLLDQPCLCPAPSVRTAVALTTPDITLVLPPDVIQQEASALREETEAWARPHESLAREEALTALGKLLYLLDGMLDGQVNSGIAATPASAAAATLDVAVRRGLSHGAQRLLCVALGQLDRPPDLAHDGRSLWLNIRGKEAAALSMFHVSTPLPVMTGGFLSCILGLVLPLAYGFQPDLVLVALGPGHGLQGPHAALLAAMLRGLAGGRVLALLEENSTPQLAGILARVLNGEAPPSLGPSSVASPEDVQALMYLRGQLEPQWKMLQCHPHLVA

[8] = target: T2, Histone deacetylase (Homo sapiens) (UniProt Q13547+O15379+Q9UBN7+Q92769+Q9UQL6+Q8WUI4+Q9BY41+Q96DB2+P56524+Q9UKV0+Q969S8); conditions: at 10 µM
[9] = Substrate activity at PYSOCA in human CMEC/D3 cells assessed as transporter-mediated drug uptake measured for 2 mins at 37degC in presence of TEA; type: ADME, cell-based
[10] = Substrate activity at PYSOCA in human CMEC/D3 cells assessed as transporter-mediated drug uptake measured for 2 mins at 37degC; type: ADME, cell-based
[11] = target: Histone deacetylase 5 (Homo sapiens) (UniProt Q9UQL6); assay: Inhibition of human recombinant HDAC5 expressed in baculovirus infected insect cells at 30 uM using HDAC class 2a substrate measured after 30 mins by fluorescence assay relative to control
Histone deacetylase 5 (Homo sapiens), sequence (Q9UQL6 whole entry): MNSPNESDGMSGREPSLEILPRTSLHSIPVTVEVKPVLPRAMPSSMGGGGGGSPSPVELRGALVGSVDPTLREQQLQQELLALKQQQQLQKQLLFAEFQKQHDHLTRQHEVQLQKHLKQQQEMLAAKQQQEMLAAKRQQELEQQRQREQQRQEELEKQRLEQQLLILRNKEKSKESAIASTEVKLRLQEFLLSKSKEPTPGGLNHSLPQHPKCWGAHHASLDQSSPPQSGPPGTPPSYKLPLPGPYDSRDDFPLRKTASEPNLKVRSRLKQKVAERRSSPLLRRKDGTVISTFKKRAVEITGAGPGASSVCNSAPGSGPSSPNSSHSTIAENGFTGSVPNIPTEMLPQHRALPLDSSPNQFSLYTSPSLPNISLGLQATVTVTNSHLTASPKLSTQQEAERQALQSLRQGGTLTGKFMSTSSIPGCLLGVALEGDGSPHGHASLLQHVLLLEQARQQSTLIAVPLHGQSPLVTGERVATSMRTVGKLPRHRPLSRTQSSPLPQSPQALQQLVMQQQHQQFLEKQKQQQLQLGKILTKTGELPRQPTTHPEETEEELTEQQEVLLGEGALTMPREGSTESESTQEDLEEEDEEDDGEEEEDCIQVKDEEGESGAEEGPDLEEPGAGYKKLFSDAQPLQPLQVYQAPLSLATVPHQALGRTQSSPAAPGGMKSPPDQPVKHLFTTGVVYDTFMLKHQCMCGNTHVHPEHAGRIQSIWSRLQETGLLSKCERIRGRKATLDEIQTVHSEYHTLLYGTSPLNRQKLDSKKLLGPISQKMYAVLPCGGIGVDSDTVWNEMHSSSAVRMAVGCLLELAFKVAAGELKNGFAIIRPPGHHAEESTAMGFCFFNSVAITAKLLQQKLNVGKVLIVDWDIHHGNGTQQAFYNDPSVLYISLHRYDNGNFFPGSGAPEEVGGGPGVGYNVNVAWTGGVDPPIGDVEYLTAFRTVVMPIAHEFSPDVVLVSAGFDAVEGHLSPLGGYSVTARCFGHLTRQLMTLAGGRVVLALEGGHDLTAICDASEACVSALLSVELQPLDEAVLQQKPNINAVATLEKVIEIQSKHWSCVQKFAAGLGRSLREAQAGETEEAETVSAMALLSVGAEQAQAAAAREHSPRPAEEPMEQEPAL

[12] = Substrate activity at PYSOCA in human CMEC/D3 cells assessed as transporter-mediated drug uptake measured for 2 mins at 37degC in presence of choline; type: ADME, cell-based
[13] = target: T2, Histone deacetylase (Homo sapiens); assay: Time-dependent inhibition of HDAC in human HeLaS3 cells assessed as increase in histone H3K9 acetylation at 10 uM by immunoblot analysis; type: cell-based
[14] = Substrate activity at PYSOCA in human CMEC/D3 cells assessed as transporter-mediated drug uptake measured for 2 mins at 37degC in presence of tramadol; type: ADME, cell-based
[15] = target: Histone deacetylase 9 (Homo sapiens) (UniProt Q9UKV0); assay: Inhibition of recombinant human C-terminal His-tagged HDAC9 (604 to 1066 residues) expressed in baculovirus infected insect cells at 30 uM using HDAC class 2a substrate measured after 30 mins by fluorescence assay relative to control
Histone deacetylase 9 (Homo sapiens), sequence (Q9UKV0 whole entry, the tested form may be a part): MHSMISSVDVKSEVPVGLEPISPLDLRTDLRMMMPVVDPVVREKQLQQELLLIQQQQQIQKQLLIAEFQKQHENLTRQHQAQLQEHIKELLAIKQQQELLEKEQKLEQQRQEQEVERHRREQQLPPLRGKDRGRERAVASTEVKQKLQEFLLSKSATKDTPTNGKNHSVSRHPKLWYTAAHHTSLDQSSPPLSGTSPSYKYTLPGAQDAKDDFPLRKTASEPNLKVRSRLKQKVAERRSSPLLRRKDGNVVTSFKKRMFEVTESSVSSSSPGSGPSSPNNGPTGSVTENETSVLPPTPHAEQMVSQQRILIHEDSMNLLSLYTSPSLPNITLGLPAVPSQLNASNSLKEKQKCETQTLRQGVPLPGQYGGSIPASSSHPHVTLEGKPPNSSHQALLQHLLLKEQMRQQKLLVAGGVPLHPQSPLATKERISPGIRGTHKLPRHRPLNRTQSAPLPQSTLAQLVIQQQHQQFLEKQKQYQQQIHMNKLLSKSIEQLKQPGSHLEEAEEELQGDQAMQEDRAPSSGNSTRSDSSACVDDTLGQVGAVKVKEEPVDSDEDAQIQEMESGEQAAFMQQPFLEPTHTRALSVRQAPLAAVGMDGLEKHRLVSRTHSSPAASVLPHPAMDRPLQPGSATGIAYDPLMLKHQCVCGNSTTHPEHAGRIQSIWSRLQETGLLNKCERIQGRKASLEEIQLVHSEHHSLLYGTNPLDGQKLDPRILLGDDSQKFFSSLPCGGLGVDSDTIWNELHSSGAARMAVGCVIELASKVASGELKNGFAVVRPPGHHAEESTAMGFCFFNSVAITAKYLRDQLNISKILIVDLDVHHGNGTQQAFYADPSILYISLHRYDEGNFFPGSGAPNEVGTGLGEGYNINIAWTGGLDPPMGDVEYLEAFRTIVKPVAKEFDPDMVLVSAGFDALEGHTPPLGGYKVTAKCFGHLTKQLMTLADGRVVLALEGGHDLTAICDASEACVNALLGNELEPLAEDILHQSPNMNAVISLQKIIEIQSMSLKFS

[16] = Substrate activity at PYSOCA in human CMEC/D3 cells assessed as transporter-mediated drug uptake measured for 2 mins at 37degC in presence of MPP+; type: ADME, cell-based
[17] = target: Histone deacetylase 3/Nuclear receptor corepressor 2 (HDAC3/NCoR2) (Homo sapiens, UniProt O15379); assay: Inhibition of human full length C-terminal His-tagged HDAC3/N-terminal GST-tagged human NCOR2 (395 to 489 residues) co-expressed in baculovirus infected Sf9 insect cells using HDAC substrate 3 measured after 30 mins by fluorescence assay
Histone deacetylase 3/Nuclear receptor corepressor 2 (HDAC3/NCoR2), sequence (O15379 whole entry, the tested form may be a part): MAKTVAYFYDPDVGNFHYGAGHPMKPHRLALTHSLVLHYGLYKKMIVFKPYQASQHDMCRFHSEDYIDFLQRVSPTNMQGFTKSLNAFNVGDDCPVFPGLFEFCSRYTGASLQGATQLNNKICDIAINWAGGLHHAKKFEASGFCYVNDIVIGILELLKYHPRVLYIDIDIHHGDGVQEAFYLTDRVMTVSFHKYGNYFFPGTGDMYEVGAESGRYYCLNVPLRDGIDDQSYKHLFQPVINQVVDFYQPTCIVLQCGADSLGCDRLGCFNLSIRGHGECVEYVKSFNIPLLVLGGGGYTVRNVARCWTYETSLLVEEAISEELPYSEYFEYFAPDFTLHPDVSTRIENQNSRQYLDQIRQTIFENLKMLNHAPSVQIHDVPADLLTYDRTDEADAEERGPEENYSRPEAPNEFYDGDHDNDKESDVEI
Histone deacetylase 3/Nuclear receptor corepressor 2 (HDAC3/NCoR2), sequence (Q9Y618 whole entry, further chain, the tested form may be a part): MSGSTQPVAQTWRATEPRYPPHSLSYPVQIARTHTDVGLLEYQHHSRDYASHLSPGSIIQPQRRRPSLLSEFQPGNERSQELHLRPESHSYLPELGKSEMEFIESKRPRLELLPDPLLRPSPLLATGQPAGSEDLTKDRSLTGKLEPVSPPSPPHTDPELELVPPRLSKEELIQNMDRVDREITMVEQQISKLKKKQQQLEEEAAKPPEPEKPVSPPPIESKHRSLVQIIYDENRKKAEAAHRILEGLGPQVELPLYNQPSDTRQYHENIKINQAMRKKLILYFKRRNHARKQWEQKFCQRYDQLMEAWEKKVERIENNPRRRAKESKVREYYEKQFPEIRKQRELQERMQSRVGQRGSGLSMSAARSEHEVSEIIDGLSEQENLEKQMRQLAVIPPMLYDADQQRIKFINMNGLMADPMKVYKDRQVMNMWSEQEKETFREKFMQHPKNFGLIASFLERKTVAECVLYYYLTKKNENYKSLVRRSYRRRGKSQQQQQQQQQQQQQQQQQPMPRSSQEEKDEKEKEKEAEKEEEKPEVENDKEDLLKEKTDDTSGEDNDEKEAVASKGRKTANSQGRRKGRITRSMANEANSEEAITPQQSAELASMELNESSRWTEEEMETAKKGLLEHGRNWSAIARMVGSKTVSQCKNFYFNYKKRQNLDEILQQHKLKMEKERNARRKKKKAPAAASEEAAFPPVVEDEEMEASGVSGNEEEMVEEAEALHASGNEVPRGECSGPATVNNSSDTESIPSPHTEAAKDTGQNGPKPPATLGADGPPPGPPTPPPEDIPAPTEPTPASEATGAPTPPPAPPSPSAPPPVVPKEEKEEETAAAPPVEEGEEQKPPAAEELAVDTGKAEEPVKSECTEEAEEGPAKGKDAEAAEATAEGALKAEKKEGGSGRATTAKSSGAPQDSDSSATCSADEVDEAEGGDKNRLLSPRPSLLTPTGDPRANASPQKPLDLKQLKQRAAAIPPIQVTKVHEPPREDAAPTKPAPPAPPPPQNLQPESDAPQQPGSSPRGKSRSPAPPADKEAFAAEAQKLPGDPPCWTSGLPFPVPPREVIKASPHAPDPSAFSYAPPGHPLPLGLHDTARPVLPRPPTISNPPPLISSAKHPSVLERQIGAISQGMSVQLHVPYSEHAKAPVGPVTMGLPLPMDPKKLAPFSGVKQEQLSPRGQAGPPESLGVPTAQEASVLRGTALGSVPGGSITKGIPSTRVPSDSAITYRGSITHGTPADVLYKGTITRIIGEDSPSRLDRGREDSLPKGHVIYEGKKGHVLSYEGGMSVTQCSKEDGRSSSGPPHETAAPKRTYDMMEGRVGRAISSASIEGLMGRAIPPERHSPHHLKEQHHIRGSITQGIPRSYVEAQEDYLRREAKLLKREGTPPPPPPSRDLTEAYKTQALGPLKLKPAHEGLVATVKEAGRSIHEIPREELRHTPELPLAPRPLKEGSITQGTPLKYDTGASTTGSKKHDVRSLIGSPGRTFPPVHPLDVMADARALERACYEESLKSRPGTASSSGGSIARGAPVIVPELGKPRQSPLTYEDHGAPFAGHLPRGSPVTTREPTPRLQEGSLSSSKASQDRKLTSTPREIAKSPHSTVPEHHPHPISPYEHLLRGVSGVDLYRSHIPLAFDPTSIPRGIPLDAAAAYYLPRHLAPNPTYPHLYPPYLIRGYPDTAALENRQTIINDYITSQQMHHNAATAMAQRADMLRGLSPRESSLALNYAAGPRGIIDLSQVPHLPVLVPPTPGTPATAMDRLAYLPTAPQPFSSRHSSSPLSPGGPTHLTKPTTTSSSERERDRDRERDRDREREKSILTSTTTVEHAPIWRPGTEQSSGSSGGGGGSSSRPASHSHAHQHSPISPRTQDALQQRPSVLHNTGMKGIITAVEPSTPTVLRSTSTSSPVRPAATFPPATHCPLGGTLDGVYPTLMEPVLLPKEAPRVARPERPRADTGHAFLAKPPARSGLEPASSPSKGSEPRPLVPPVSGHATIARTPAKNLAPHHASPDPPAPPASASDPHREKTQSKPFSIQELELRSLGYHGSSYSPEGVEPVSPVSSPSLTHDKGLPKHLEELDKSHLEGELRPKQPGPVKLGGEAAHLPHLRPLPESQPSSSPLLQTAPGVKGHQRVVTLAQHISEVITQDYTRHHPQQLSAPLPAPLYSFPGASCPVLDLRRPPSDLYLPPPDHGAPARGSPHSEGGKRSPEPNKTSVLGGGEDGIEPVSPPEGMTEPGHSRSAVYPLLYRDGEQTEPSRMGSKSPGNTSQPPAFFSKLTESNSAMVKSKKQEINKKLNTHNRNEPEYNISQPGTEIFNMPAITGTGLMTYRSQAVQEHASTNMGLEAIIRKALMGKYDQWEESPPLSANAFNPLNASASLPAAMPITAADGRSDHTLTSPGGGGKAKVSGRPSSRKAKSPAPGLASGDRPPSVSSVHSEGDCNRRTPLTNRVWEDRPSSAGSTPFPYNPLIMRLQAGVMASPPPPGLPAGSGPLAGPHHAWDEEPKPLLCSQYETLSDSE

Activity [1]: Not Active
pBBB [2]: 42.4 microL/min/g
Activity [3]: Not Active
Activity [4]: Active
Activity [5]: Active
Vmax [6]: 5.17 nmol/min
IC50 [7]: 15.5 µM
inhibition [8]: Active
Activity [9]: Active
Activity [10]: Dose-dependent effect
inhibition [11]: < 10%
Activity [12]: Active
TDI [13]: Active
Activity [14]: Not Active
inhibition [15]: < 10%
Activity [16]: Active
IC50 [17]: 12 µM
Compound: COc1ccc(CN(CCN(C)C)c2ccc(C(=O)Nc3ccccc3N)cn2)cc1
